From PubChem BioAssay
CR mimetic SO: lowers age-related superoxide in aged yeast cells. S. cerevisiae aged cells, superoxide DHE fluorescence; active compounds read low. superoxide response (% of plate mean), % at 10 µM. 330,000 tested, 0.18% active;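 active means superoxide response under a set limit, about three screen SD below normal, cut at about 65% in these data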;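 further: yeast aged for seven days with compound at 30 °C before DHE staining; 100% = average MFI of all compound-treated wells on the plate with controls excluded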
PglD DTNB: PglD (C. jejuni) enzyme inhibition; 360,000 tested, 0.098% active; inhibition, % at 12.5 µM; purified PglD enzyme, DTNB colorimetric CoA detection; AID 602405; in the data active means inhibition above about 16%, passing the limit was not always enough
rRNA inh HTS: selective bacterial rRNA inhibition in E. coli; GFP signal change (wild-type ribosome), % (test concentration not listed); E. coli WT GFP vs humanized-ribosome RFP mutants, fluorescence, 24 h; active compounds read low; DMSO median 0, no signal -100; 350,000 tested, 1.6% active; AID 720706;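 active means significant combined selectivity score with lowered wild-type GFP, culture density cut under 30%, mutant RFP and density less affected; inactive means any of these conditions unmet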
Mot1-301 SUMO: blocks SUMOylation pathway, rescuing yeast Mot1-301 growth; S. cerevisiae Mot1-301 growth rescue, ATP luminescence, 38.5C; percent above DMSO median, 100 means doubled; growth rescue, % at 18.8 µM; 320,000 tested, 1% active;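 active means every valid replicate shows activation above 250% relative to neutral control wells; inactive means the rest, any valid replicate at or below 250%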;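 further: OY570 slx delta 5 strain wells were the positive control but not used for scaling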
Cneo AK release: causes C. neoformans cell lysis | adenylate kinase release luminescence, 4 h; normalised: neutral wells 0, clomiphene wells 100 | lysis activity, % at 15 µM | 360,000 tested, 0.2% active;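 active means mean lysis activity across replicates of at least 80%, whatever share of replicates individually reach that level; inactive means mean lysis activity below 80%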
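Schedule: static 4 h at 37 °C with compound, 1 h detection; system: C. neoformans cells; benchmarks: Clomiphene as positive control; buffer or medium: fresh YPD medium; measure: luminescence rise reflecting yeast cell lysis; measured by: luminescent adenylate kinase detection reagent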
* hit, by the source's call; . = no result shown; ! = a repeat was not active. Hits are enriched below; roughly 2.2% of the tested compounds scored in any of these assays.

SMILES	CR mimetic SO	PglD DTNB	rRNA inh HTS	Mot1-301 SUMO	Cneo AK release
CCCSc1nnc(CN2CCOCC2)n1C	111.0	-2.2	.	.	-0.4
CCS(=O)(=O)N1CCN(c2ccccc2)CC1	101.3	5.8	11.4	-7.4	-0.8
CCN(c1ccc(OC)cc1)S(=O)(=O)c1csc(C(N)=O)c1	100.4	2.4	10.2	275.0*	-1.3
COc1ccc(NC(=O)N(C)C[C@H]2OCCCC[C@@H](C)Oc3ccc(NC(=O)c4ccccc4)cc3C(=O)N([C@H](C)CO)C[C@H]2C)cc1	.	2.2	-0.3	.	83.3*
CCCC(=O)Nc1ccc2c(c1)C(=O)N(C)C[C@H](OC)[C@H](C)CN(CC1CCCC1)[C@H](C)CO2	.	1.5	-2.6	.	-3.2
O=C(NC[C@H]1N[C@H](CO)[C@@H]1c1ccc(-c2ccccc2F)cc1)c1ccccc1	.	1.0	-12.9	.	7.7
COc1cc2cc(CCCOC(=O)c3ccc(F)cc3)oc(=O)c2cc1OC	101.9	-0.1	-24.6*	89.4	2.8
CCC(C)NCCCCOc1ccc(Br)cc1 (stereo not given)	89.8	.	13.2	33.4	.
C[C@@H]1CN([C@@H](C)CO)S(=O)(=O)c2ccc(C#C[C@@H](C)O)cc2O[C@H]1CN(C)Cc1ccncc1	.	0.4	-10.8	.	-1.3
CNC(=S)N(CCc1c(C)[nH]c2ccccc12)Cc1ccco1	98.8	.	-20.0*	7.8	.
CC(C)CCOc1ccc(Cl)cc1CN1CCOCC1	82.4	8.4	.	313.2*	3.9
C/C(Cn1nc([N+](=O)[O-])cc1C)=N\NC(=O)COc1ccc(Cl)cc1Cl	55.0*	.	.	24.4	.
CCc1nc2c(C#N)c(-c3ccc(Cl)cc3)ccn2n1	95.9	5.0	.	7.5	-0.2
NC(=O)CSCc1c(Cl)cccc1Cl	121.5	-2.4	7.9	-8.8	-5.0
C[C@H](CO)N1C[C@H](C)[C@H](CN(C)CC2CC2)Oc2cc(C#Cc3cccnc3)ccc2S1(=O)=O	.	.	0.2	.	.
CC(C)[C@H](N)C(=O)NC[C@H](CC(=O)NC[C@H]1CC[C@H](C(=O)O)CC1)c1ccc(Cl)cc1	87.0	-1.5	8.5	16.2	2.0
COc1cc(SC)ccc1C(=O)Nc1nccs1	114.5	1.6	-24.9*	-0.3	-14.9
O=C(Nc1ccc(Cl)cc1)N1C[C@H]2[C@@H](c3ccccc31)[C@H](CO)N2C(=O)c1ccccn1	.	0.1	-19.2*	.	-1.4
Cn1c(SCC(=O)Nc2ccccc2Cl)nnc1C1CC1	103.2	7.0	4.6	3.2	0.0
O=C(CCl)Nc1cn(-c2ccccc2)nc1-c1ccccc1	104.8	-4.7	-27.0*	-15.7	-1.6
COc1ccc(C2CC(c3cccc(OC)c3)n3nc(N)nc3N2)cc1 (stereo not given)	99.7	-3.1	11.0	5.4	-0.8
Oc1ccc(-c2csc(-c3cccnc3)n2)cc1O	97.2	-2.0	-16.8	-9.9	-9.2
O=C(NC1CCCC1)N[C@H]1CC[C@@H](CC(=O)N2CCOCC2)O[C@@H]1CO	.	2.4	1.9	.	0.3
CCCn1c(=O)c2ccccc2n2c(SCCOc3ccc(OC)cc3)nnc12	90.4	-0.1	-18.4*	-14.2	-0.2
C[C@@H](O)C#Cc1ccc([C@@H]2[C@H]3CN(CC4CC4)CCCCN3[C@H]2CO)cc1	.	2.6	-1.8	.	114.6*
SMILES	CR mimetic SO	PglD DTNB	rRNA inh HTS	Mot1-301 SUMO	Cneo AK release
CCc1ccc(NC(=S)Nc2ccc3cn[nH]c3c2)cc1	94.9	.	-21.3*	1.1	.
COc1ccc2c3c(n(C)c2c1)[C@@H](CO)N(C)CC31CCN(C(=O)NC(C)C)CC1	.	.	5.1	.	.
CC(=O)Nc1ccc2c(c1)C(=O)N(C)C[C@@H](C)[C@H](CN(C)C)O2	.	.	2.9	.	.
COc1ccc(/C=C2\CCc3ccccc3C2=O)cc1CN1CCOCC1	81.6	-0.2	-29.5*	23.9	-1.5
Cc1cc(C)c(S(=O)(=O)NCCOc2ccccc2)c(C)c1-n1cnnn1	88.8	-7.6	-17.8*	67.9	10.9
Cn1ccc2c(-c3ccc(F)cc3)cc3c(c21)C1CCC3C1 (stereo not given)	.	2.2	-1.6	.	0.7
CNC(=S)NNC(=O)c1sccc1OCc1ccc(Cl)cc1Cl	97.4	-2.5	.	.	5.0
O=C(Nc1cccc(Cl)c1)N1C[C@H]2[C@@H](c3ccccc31)[C@H](CO)N2CC1CCCCC1	.	3.8	-58.5*	.	-3.0
CC(=O)Oc1ccccc1C(=O)C=Cc1cccc([N+](=O)[O-])c1	.	3.6	-44.6*	.	3.6
CCCC(=O)Nc1ccc(C(=O)NNC(=S)NC(=O)c2ccc(Br)o2)cc1	100.7	.	-26.6*	2.0	.
COc1ccc([C@H]2CC(=O)C=C(c3ccc4c(c3)OCCO4)C2)cc1	90.6	2.3	-20.5*	-6.9	-0.2
O=C(Nc1ccc(Br)cc1)C1CCCC1	105.4	-11.1	12.0	333.1*	-0.4
Cc1cc(C(=O)CN2C(=O)NC3(CCCc4sccc43)C2=O)c(C)n1-c1ccccc1 (stereo not given)	106.3	14.2	.	37.8	1.5
O=C(c1cccnc1)N1C[C@H]2[C@@H](c3ccccc31)[C@@H](CO)N2C(=O)Nc1ccc(F)cc1	.	3.7	3.0	.	117.6*
O=C(Nc1cccc(-c2cn3ccccc3n2)c1)c1ccccc1	102.3	.	-31.5*	2.1	.
O=C(C1CCOCC1)N1CC[C@@H]2[C@@H](CO)Nc3ccc(Br)cc3[C@@H]21	.	7.0	4.0	.	91.4*
Cc1ccc(S(=O)(=O)Nc2cccc3c2O[C@H](CN(C)C(=O)NC2CCCCC2)[C@@H](C)CN([C@@H](C)CO)C3=O)cc1	.	1.0	0.1	.	35.2
CCC(=O)N[C@H]1CC[C@@H](CCNC(=O)Nc2ccc(F)cc2)O[C@H]1CO	.	0.1	1.9	.	7.7
O=C(NC[C@H]1N[C@H](CO)[C@@H]1c1ccc(-c2ccccc2)cc1)C1CCC1	.	3.7	-0.7	.	1.6
O=[N+]([O-])c1cccc(C2NCC(c3ccccc3Cl)c3c2[nH]c2ccccc32)c1 (stereo not given)	96.8	.	-29.9	564.1*	.
C#CCNC(=O)C1=C[C@H](c2cn(C(C)=O)c3ccccc23)C[C@H](OCCCCO)O1	.	-7.6	.	.	44.5
N#CCCCCn1ccc(NC(=O)c2ccc(Cl)cc2O)n1	111.4	.	-30.4*	-10.4	.
